Laboratory results as given in ChEMBL document CHEMBL4351015, “Design, synthesis and biological evaluation of 3-(imidazo[1,2-a]pyrazin-3-ylethynyl)-2-methylbenzamides as potent and selective pan-tropomyosin receptor kinase (TRK) inhibitors” (Eur J Med Chem, 2019).
Each block holds one molecule with its values, some of them ahead of it. Active and inactive are the calls of the source. The calls are words filed in the database; no cut-off is given here.

Key:
[1] = Ratio of drug concentration in brain to blood of Sprague-Dawley rat at 25 mg/kg, po administered via gavage incubated for 0.5 hrs by LC/MS-MS analysis; format: ADME, organism-based; conditions: brain and blood, read-out: BBR
SH-SY5Y [2] = assay: Inhibition of BDNF-induced cell invasion in human SH-SY5Y cells transfected with TrkB (unknown origin) incubated for 24 hrs by crystal violet staining microscopy-based matrigel assay; format: functional
In short: (§1)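 Invasion through Matrigel chambers: 1.5 X 10⁶ SH-SY5Y-TrkB cells in FBS-free medium with 0, 8, 40 or 200 nM compound were placed on top. Complete medium with or without BDNF 10 ng/mL went below. After 24 h at 37 °C, cells were fixed in methanol and stained with 0.25% crystal violet, and top-surface cells were removed. Six random fields were counted at 200X; mean of three independent experiments.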

SH-SY5Y [3] = assay: Inhibition of BDNF-induced cell migration in human SH-SY5Y cells transfected with TrkB (unknown origin) at 200 nM incubated for 24 hrs by crystal violet staining microscopy based transwell assay relative to control; format: functional
In short: (§2)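 Transwell migration: 1.5 X 10⁶ SH-SY5Y-TrkB cells in FBS-free medium containing 0, 8, 40 or 200 nM compound went in the top chamber. The bottom chamber held complete medium with or without BDNF 10 ng/mL. After 24 h at 37 °C, cells were methanol-fixed and stained with 0.25% crystal violet, and non-migrated cells were removed. Cells were counted in six random fields at 200X; mean of three independent experiments.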

[4] = molecular target: RAC-alpha serine/threonine-protein kinase (Homo sapiens, UniProt P31749); assay: Effect on ATK phosphorylation in BDNF-induced human SH-SY5Y cells up to 2 uM preincubated for 6 hrs followed by BDNF addition and measured after 30 mins by Western blot analysis; format: cell-based; conditions: 0.5 h
[5] = Ratio of drug concentration in brain to blood of Sprague-Dawley rat at 25 mg/kg, po administered via gavage incubated for 2 hrs by LC/MS-MS analysis; format: ADME, organism-based; conditions: brain and blood, read-out: BBR
SH-SY5Y [6] = assay: Inhibition of cell migration in human SH-SY5Y cells transfected with TrkB (unknown origin) assessed as reduction in BDNF-induced wound closure at 40 nM incubated for 24 hrs by bright field microscopy relative to control; format: functional
In short: (§3)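 SH-SY5Y-TrkB monolayers were grown to near confluence and scratched with a pipette tip, then washed with PBS. Cells were incubated 24 h in MEM/F-12 with 2% FBS, with or without BDNF 10 ng/mL and with compound. Three random fields were imaged by bright-field microscopy and % wound closure was measured. Run three times, each in triplicate.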

SH-SY5Y [7] = assay: Inhibition of cell migration in human SH-SY5Y cells transfected with TrkB (unknown origin) assessed as reduction in BDNF-induced wound closure at 8 nM incubated for 24 hrs by bright field microscopy relative to control; format: functional; in short: as §3
[8] = molecular target: T1, BDNF/NT-3 growth factors receptor (Homo sapiens, UniProt Q16620); assay: Inhibition of BDNF-induced TrkB (unknown origin) activation transfected in human SH-SY5Y cells assessed as decrease in Erk phosphorylation incubated for 6 hrs followed by BDNF addition further incubated for 30 mins by Western blot analysis; format: cell-based
In short: (§4)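 SH-SY5Y-TrkB stable transfectants were pretreated with 0–2.0 µM compound for 6 h, then given BDNF 10 ng/mL or none for 30 min. Lysates were run on 8–12% SDS-PAGE, blotted to PVDF and blocked in 5% BSA. Primary antibodies were applied overnight at 4 °C, then HRP secondary, with ECL detection. Phospho and total TrkB, PLC-γ1, Akt (Ser473, Thr308) and Erk were probed, with GAPDH as control.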
Target sequence in this assay (Q16620 32-822 limits assumed): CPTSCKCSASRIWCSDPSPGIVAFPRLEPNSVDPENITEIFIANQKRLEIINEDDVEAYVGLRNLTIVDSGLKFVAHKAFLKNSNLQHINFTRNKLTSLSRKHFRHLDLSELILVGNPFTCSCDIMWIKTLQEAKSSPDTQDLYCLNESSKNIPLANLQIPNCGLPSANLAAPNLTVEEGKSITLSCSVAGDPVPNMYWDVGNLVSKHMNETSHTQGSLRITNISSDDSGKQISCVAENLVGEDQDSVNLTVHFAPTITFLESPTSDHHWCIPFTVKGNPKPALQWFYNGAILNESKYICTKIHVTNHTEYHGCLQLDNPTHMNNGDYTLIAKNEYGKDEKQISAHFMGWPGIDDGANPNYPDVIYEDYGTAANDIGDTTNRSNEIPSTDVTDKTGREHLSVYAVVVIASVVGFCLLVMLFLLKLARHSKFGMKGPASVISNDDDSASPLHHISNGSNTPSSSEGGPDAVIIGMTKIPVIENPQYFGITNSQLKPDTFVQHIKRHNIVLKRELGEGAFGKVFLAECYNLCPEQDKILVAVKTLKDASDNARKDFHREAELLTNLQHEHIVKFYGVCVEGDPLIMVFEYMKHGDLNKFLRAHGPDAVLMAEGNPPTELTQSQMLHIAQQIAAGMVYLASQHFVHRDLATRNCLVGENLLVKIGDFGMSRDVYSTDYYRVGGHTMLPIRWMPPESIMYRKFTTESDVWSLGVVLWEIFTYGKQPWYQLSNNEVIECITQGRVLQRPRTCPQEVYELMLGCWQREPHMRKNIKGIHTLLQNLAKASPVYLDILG

[9] = molecular target: T1, BDNF/NT-3 growth factors receptor; assay: Inhibition of recombinant human His-tagged TrkB catalytic domain (526 to 838 residues) expressed in baculovirus expression system using tyr 01 as substrate incubated for 1 hr by Z'-Lyte assay
Target sequence in this assay (Q16620 whole entry): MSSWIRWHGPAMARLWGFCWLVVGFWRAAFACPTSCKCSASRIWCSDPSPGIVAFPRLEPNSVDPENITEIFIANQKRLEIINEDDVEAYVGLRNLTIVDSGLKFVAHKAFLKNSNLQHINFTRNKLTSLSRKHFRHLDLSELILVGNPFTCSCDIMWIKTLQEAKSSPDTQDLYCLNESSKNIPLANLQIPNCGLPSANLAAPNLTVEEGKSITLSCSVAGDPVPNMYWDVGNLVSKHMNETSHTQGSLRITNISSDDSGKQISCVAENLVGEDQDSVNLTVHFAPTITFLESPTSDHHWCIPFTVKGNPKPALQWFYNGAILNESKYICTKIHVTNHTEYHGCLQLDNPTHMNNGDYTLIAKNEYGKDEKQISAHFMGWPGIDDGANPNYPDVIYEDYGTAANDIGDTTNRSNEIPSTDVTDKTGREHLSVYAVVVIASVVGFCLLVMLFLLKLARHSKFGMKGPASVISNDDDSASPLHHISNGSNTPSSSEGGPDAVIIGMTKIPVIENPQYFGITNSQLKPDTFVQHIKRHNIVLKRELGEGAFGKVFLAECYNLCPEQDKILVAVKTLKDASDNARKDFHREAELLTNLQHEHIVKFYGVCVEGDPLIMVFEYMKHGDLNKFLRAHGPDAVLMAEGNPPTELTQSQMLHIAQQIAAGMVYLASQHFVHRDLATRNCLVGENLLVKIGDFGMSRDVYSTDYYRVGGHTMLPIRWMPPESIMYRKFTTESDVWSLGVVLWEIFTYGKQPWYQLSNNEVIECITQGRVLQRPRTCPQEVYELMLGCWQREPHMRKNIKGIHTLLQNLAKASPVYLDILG

[10] = Plasma concentration in Sprague-Dawley rat at 25 mg/kg, po administered via gavage incubated for 0.5 hrs by LC/MS-MS analysis; format: ADME, organism-based
SH-SY5Y [11] = assay: Inhibition of BDNF-induced cell invasion in human SH-SY5Y cells transfected with TrkB (unknown origin) at 40 nM incubated for 24 hrs by crystal violet staining microscopy-based matrigel assay relative to control; format: functional; in short: as §1
[12] = molecular target: Tyrosine-protein kinase ABL1 (Homo sapiens, UniProt P00519); assay: Inhibition of recombinant full length human His-tagged ABL1 expressed in baculovirus infected insect cells using tyr 02 as substrate incubated for 2 hr by Z'-Lyte assay
SH-SY5Y [13] = assay: Inhibition of BDNF-induced cell invasion in human SH-SY5Y cells transfected with TrkB (unknown origin) at 8 nM incubated for 24 hrs by crystal violet staining microscopy-based matrigel assay relative to control; format: functional; in short: as §1
SH-SY5Y [14] = assay: Inhibition of BDNF-induced cell migration in human SH-SY5Y cells transfected with TrkB (unknown origin) incubated for 24 hrs by crystal violet staining microscopy based transwell assay; format: functional; in short: as §2
[15] = molecular target: High affinity nerve growth factor receptor (Homo sapiens, UniProt P04629); assay: Inhibition of recombinant human His-tagged TrkA catalytic domain (441 to 796 residues) expressed in baculovirus expression system using tyr 01 as substrate incubated for 1 hr by Z'-Lyte assay
SH-SY5Y [16] = assay: Neurotoxicity in human SH-SY5Y cells assessed as reduction in cell viability incubated for 72 hrs by CCK8 assay; format: toxicity, cell-based
[17] = molecular target: NT-3 growth factor receptor (Homo sapiens, UniProt Q16288); assay: Inhibition of recombinant human His-tagged TrkC cytoplasmic domain (510 to 825 residues) expressed in baculovirus using tyr 01 as substrate incubated for 1 hr by Z'-Lyte assay
[18] = Drug concentration in Sprague-Dawley rat brain at 25 mg/kg, po administered via gavage incubated for 2 hrs by LC/MS-MS analysis; format: ADME, organism-based; conditions: read-out: Ct
SH-SY5Y [19] = assay: Inhibition of BDNF-induced cell migration in human SH-SY5Y cells transfected with TrkB (unknown origin) at 40 nM incubated for 24 hrs by crystal violet staining microscopy based transwell assay relative to control; format: functional; in short: as §2
[20] = Drug concentration in Sprague-Dawley rat brain at 25 mg/kg, po administered via gavage incubated for 0.5 hrs by LC/MS-MS analysis; format: ADME, organism-based; conditions: read-out: Ct
[21] = molecular target: T1, BDNF/NT-3 growth factors receptor; assay: Inhibition of TrkB (unknown origin) transfected in human SH-SY5Y cells assessed as decrease in BDNF-induced TrkB phosphorylation at >=16 nM incubated for 6 hrs followed by BDNF addition further incubated for 30 mins by Western blot analysis; format: cell-based; in short: as §4
Target sequence in this assay (Q16620 32-822 limits assumed): as the sequence (Q16620 32-822 limits assumed) above

SH-SY5Y [22] = assay: Antiproliferative activity against human SH-SY5Y cells transfected with TrkB (unknown origin) assessed as reduction in cell viability incubated for 72 hrs by CCK8 assay; format: functional, cell-based
In short: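 SH-SY5Y-TrkB cells (SH-SY5Y stably transfected with pRP-TrkB, kept under 0.5 µg/ml puromycin in 1:1 MEM/F-12 with 10% FBS) seeded at 1500-3000/well, left overnight. Compounds 0.000457–3 µM were then added with or without BDNF 10 ng/ml for 72 h. Read-out by CCK8. IC50 came from concentration-response curve fitting, reported as mean ± SD from at least three independent experiments.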

[23] = molecular target: T1, BDNF/NT-3 growth factors receptor; assay: Inhibition of TrkB (unknown origin) transfected in human SH-SY5Y cells assessed as decrease in BDNF-induced TrkB phosphorylation incubated for 6 hrs followed by BDNF addition further incubated for 30 mins by Western blot analysis; format: cell-based; in short: as §4
Target sequence in this assay (Q16620 32-822 limits assumed): as above

[24] = Drug concentration in Sprague-Dawley rat brain at 25 mg/kg, po administered via gavage incubated for 8 hrs by LC/MS-MS analysis; format: ADME, organism-based; conditions: read-out: Ct
[25] = Effect on ERK phosphorylation in BDNF-induced human SH-SY5Y cells up to 2 uM preincubated for 6 hrs followed by BDNF addition and measured after 30 mins by Western blot analysis; format: cell-based; conditions: 0.5 h
[26] = molecular target: T1, BDNF/NT-3 growth factors receptor; assay: Inhibition of BDNF-induced TrkB (unknown origin) activation transfected in human SH-SY5Y cells assessed as decrease in Akt phosphorylation at Thr308 residue incubated for 6 hrs followed by BDNF addition further incubated for 30 mins by Western blot analysis; format: cell-based; in short: as §4
Target sequence in this assay (Q16620 32-822 limits assumed): as above

[27] = Ratio of drug concentration in brain to blood of Sprague-Dawley rat at 25 mg/kg, po administered via gavage incubated for 8 hrs by LC/MS-MS analysis; format: ADME, organism-based; conditions: brain and blood, read-out: BBR
[28] = molecular target: T1, BDNF/NT-3 growth factors receptor; assay: Inhibition of BDNF-induced TrkB (unknown origin) activation transfected in human SH-SY5Y cells assessed as decrease in PLCgamma1 phosphorylation incubated for 6 hrs followed by BDNF addition further incubated for 30 mins by Western blot analysis; format: cell-based; in short: as §4
Target sequence in this assay (Q16620 32-822 limits assumed): as above

[29] = Plasma concentration in Sprague-Dawley rat at 25 mg/kg, po administered via gavage incubated for 8 hrs by LC/MS-MS analysis; format: ADME, organism-based
SH-SY5Y [30] = assay: Inhibition of BDNF-induced cell migration in human SH-SY5Y cells transfected with TrkB (unknown origin) at 8 nM incubated for 24 hrs by crystal violet staining microscopy based transwell assay relative to control; format: functional; in short: as §2
SH-SY5Y [31] = assay: Inhibition of cell migration in human SH-SY5Y cells transfected with TrkB (unknown origin) assessed as reduction in BDNF-induced wound closure at 200 nM incubated for 24 hrs by bright field microscopy relative to control; format: functional; in short: as §3
SH-SY5Y [32] = assay: Inhibition of BDNF-induced cell invasion in human SH-SY5Y cells transfected with TrkB (unknown origin) at 200 nM incubated for 24 hrs by crystal violet staining microscopy-based matrigel assay relative to control; format: functional; in short: as §1
[33] = Plasma concentration in Sprague-Dawley rat at 25 mg/kg, po administered via gavage incubated for 2 hrs by LC/MS-MS analysis; format: ADME, organism-based

Sequence of High affinity nerve growth factor receptor (P04629 whole entry, the tested form may be a part): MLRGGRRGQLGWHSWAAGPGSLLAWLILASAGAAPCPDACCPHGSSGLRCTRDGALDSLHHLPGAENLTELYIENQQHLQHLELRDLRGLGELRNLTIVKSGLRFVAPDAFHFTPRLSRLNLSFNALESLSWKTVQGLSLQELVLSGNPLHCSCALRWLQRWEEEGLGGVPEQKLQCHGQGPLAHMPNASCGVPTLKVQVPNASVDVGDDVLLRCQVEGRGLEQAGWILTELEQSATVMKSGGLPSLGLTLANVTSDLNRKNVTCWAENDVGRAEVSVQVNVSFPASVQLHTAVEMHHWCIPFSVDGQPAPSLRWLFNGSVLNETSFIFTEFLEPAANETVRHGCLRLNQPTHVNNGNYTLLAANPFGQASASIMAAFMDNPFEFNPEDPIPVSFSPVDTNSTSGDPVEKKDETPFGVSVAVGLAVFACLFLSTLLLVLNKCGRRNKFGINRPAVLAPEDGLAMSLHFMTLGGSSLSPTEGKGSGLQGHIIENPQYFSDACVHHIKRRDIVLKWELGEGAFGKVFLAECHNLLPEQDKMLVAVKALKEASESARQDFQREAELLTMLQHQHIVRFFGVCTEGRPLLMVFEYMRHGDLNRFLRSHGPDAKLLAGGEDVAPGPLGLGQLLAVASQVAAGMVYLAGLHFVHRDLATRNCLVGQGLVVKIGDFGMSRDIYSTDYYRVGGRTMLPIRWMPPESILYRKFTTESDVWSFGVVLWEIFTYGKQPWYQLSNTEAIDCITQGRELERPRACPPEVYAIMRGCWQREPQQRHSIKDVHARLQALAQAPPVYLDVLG
Sequence of Tyrosine-protein kinase ABL1 (P00519 whole entry): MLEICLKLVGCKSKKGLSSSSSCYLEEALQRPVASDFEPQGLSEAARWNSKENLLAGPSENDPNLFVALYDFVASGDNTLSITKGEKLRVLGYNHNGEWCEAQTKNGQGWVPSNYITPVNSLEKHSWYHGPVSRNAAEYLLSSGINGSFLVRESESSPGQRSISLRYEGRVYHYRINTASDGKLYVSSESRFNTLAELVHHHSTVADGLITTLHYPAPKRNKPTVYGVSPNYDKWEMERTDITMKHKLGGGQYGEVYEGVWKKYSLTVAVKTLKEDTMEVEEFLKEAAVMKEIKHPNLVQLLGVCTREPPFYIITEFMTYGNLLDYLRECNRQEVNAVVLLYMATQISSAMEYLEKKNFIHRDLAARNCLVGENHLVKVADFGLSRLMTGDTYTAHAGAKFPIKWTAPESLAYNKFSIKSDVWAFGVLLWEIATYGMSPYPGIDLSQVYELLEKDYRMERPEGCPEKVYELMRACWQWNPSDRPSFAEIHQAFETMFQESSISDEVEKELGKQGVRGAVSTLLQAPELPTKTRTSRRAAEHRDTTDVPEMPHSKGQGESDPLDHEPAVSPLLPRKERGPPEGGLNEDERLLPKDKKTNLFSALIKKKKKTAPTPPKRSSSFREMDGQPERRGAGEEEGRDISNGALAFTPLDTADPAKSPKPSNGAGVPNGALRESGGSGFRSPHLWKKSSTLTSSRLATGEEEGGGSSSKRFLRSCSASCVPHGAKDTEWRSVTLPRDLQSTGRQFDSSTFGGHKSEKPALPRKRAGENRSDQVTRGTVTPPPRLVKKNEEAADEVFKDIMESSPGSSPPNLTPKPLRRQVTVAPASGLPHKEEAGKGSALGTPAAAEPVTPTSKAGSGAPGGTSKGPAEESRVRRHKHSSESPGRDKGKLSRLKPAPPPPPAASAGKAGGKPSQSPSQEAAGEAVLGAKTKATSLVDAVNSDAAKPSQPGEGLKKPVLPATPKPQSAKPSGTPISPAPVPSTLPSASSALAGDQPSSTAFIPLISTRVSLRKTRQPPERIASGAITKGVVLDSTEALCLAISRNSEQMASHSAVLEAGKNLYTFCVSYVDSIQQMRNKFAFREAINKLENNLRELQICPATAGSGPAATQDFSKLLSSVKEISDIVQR
Sequence of NT-3 growth factor receptor (Q16288 whole entry, the tested form may be a part): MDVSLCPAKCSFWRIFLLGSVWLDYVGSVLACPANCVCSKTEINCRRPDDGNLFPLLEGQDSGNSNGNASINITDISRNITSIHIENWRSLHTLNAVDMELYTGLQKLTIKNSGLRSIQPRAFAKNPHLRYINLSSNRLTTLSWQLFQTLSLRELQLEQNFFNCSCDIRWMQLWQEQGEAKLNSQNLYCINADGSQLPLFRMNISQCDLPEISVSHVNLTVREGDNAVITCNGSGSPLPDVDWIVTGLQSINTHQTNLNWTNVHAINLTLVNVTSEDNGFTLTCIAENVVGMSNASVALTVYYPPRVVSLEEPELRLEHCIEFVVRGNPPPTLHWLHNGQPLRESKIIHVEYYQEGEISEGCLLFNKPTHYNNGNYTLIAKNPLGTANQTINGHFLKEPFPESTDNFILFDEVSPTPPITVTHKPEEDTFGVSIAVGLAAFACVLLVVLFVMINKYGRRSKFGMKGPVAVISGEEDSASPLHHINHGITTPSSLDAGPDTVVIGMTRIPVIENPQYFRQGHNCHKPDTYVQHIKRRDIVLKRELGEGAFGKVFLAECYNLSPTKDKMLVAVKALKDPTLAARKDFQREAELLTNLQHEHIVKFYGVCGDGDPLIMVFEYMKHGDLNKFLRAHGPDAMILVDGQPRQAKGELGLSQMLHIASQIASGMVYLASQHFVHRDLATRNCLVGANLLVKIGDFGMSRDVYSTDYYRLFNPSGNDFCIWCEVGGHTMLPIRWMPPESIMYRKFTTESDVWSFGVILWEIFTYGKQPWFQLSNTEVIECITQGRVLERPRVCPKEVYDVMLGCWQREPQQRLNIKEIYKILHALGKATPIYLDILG
Sequence of RAC-alpha serine/threonine-protein kinase (P31749 whole entry): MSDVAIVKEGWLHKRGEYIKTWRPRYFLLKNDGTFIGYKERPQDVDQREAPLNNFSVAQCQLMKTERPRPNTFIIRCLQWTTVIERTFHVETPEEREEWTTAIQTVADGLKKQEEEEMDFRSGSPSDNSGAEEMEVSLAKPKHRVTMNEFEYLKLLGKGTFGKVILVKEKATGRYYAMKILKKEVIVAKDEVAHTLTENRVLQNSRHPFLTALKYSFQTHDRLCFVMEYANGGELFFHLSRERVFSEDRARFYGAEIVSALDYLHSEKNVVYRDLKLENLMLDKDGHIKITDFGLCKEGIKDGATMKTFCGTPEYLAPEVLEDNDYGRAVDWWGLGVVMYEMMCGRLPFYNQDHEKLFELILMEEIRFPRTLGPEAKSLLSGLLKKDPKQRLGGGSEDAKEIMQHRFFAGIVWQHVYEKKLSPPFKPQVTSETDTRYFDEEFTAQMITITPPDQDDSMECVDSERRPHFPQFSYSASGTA

IC50 [9]: 254 nM
IC50 [12]: > 1000 nM
IC50 [15]: 227 nM
Compound: CN1CCN(Cc2cc(NC(=O)c3cccc(C#Cc4cnc5cnccn45)c3Cl)cc(C(F)(F)F)c2)CC1

IC50 [9]: 315 nM
IC50 [12]: > 1000 nM
IC50 [15]: 186 nM
Compound: CCc1c(C#Cc2cnc3cnccn23)cccc1C(=O)Nc1cc(CN2CCN(C)CC2)cc(C(F)(F)F)c1

IC50 [9]: > 1000 nM
IC50 [12]: > 1000 nM
IC50 [15]: > 1000 nM
IC50 [17]: > 1000 nM
Compound: CCCc1c(C#Cc2cnc3cnccn23)cccc1C(=O)Nc1cc(CN2CCN(C)CC2)cc(C(F)(F)F)c1

The remaining lines, values behind:

Compound: Cc1c(C#Cc2cnc3cnc(-c4ccc(N)cc4)cn23)cccc1C(=O)Nc1cc(CN2CCN(C)CC2)cc(C(C)C)c1
Kp at 0.5 h [1]: 6.4
inhibition (SH-SY5Y [2]): Dose-dependent effect
inhibition at 0.2 µM (SH-SY5Y [3]): 82%
Activity [4]: Not Active
Kp at 2 h [5]: 6
inhibition at 0.04 µM (SH-SY5Y [6]): 76.6%
inhibition at 0.008 µM (SH-SY5Y [7]): 50.1%
inhibition [8]: Dose-dependent effect
IC50 [9]: 10.5 nM
concentration at 0.5 h [10]: 7.33 ng/mL
inhibition at 0.04 µM (SH-SY5Y [11]): 61.9%
IC50 [12]: > 1000 nM
inhibition at 0.008 µM (SH-SY5Y [13]): 9.1%
inhibition (SH-SY5Y [14]): Dose-dependent effect
IC50 [15]: 2.65 nM
Activity (SH-SY5Y [16]): Non-Toxic
IC50 [17]: 2.95 nM
concentration at 2 h [18]: 0.355 ng/mL
inhibition at 0.04 µM (SH-SY5Y [19]): 53.3%
concentration at 0.5 h [20]: 0.078 ng/mL
inhibition [21]: 100%
IC50 (SH-SY5Y [22]): 58 nM
inhibition [23]: Dose-dependent effect
concentration at 8 h [24]: 0.09 ng/mL
Activity [25]: Not Active
inhibition [26]: Dose-dependent effect
Kp at 8 h [27]: 8.3
inhibition [28]: Dose-dependent effect
concentration at 8 h [29]: 6.52 ng/mL
inhibition at 0.008 µM (SH-SY5Y [30]): 22.7%
inhibition at 0.2 µM (SH-SY5Y [31]): 77.5%
inhibition at 0.2 µM (SH-SY5Y [32]): 85.5%
concentration at 2 h [33]: 33.2 ng/mL

Compound: Cc1c(C#Cc2cnc3cnc(-c4ccccc4)cn23)cccc1C(=O)Nc1cc(CN2CCN(C)CC2)cc(C(F)(F)F)c1
IC50 [9]: 22.7 nM
IC50 [12]: > 1000 nM
IC50 [15]: 29.2 nM

Compound: Cc1ccc(C#Cc2cnc3cnccn23)cc1C(=O)Nc1cc(CN2CCN(C)CC2)cc(C(F)(F)F)c1
IC50 [9]: > 1000 nM
IC50 [12]: > 1000 nM
IC50 [15]: > 1000 nM

Compound: Cc1cc(CN2CCN(C)CC2)cc(NC(=O)c2cccc(C#Cc3cnc4cnc(-c5ccc(N)cc5)cn34)c2C)c1
IC50 [9]: 41.3 nM
IC50 [12]: > 1000 nM
IC50 [15]: 17.4 nM

Compound: Cc1c(C#Cc2cnc3cnc(-c4ccc(N)cc4)cn23)cccc1C(=O)Nc1cc(CN2CCN(C)CC2)cc(C(F)(F)F)c1
IC50 [9]: 13.1 nM
IC50 [12]: > 1000 nM
IC50 [15]: 7.75 nM

Compound: O=C(Nc1cnn2ccc(N3CCC[C@@H]3c3cc(F)ccc3F)nc12)N1CC[C@H](O)C1 [LAROTRECTINIB]
IC50 [12]: > 1000 nM
Activity (SH-SY5Y [16]): Non-Toxic
Activity (SH-SY5Y [22]): Active
